This passage reports inhibition and pD2 results from ChEMBL document CHEMBL4842371 (J Med Chem, 2021).

One data set concerns the target CYP2D6 (Homo sapiens, UniProt P10635). In words: Inhibition of CYP2D6 (unknown origin) at 10 uM relative to control. It counts as ADME. The method in brief: (§1)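 CYP isoenzyme inhibition is measured at 10 μM compound. Result is given as % inhibition.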
Another data set addresses CYP2C9 (Homo sapiens, UniProt P11712). In words: Inhibition of CYP2C9 (unknown origin) at 10 uM relative to control. It counts as ADME. In a few lines:
as §1

The target in data set [1] is T1, 5-hydroxytryptamine receptor 3A (Cavia porcellus) (UniProt O70212).
T1 sequence (whole entry): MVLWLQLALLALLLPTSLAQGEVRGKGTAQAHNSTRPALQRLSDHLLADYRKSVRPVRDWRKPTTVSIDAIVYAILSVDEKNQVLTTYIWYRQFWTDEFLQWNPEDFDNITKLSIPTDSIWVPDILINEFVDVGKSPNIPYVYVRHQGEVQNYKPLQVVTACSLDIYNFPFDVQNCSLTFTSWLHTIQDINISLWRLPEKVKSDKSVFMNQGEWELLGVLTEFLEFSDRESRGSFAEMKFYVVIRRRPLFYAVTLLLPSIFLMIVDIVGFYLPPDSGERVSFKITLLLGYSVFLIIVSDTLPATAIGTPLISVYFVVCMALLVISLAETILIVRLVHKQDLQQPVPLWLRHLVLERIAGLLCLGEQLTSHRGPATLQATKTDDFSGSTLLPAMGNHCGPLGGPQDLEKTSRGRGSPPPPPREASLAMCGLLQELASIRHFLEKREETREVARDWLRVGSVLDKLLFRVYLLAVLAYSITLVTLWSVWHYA
To be noted: Ileum, filed as antagonist.

Sequence of CYP2C9 (P11712 whole entry): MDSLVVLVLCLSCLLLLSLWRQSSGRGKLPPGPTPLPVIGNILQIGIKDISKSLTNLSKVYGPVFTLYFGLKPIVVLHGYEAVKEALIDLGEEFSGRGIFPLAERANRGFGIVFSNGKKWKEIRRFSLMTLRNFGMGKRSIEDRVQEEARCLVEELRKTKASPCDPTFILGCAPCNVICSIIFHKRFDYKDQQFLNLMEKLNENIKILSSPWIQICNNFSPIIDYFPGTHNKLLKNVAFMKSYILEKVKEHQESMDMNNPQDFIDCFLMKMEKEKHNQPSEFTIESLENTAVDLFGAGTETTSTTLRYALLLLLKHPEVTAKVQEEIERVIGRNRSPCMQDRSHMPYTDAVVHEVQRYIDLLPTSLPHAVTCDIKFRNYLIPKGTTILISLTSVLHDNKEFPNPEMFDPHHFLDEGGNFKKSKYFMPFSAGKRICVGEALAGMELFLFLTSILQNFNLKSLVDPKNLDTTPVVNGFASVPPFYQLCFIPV
Sequence of CYP2D6 (P10635 whole entry): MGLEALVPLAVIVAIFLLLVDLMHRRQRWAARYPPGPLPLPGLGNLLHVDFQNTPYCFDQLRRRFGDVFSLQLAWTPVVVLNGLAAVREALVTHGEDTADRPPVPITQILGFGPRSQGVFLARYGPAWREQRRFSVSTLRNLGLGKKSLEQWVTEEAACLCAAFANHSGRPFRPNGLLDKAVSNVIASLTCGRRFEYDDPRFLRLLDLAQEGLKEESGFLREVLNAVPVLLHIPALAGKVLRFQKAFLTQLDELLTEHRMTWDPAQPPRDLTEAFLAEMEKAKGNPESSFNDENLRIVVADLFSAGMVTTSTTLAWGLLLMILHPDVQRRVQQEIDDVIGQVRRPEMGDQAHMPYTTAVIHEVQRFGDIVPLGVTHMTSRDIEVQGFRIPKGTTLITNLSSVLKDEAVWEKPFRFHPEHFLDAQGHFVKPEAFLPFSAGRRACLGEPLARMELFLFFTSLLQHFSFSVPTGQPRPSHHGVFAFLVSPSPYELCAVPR

As for `O=S(=O)(c1cccc(F)c1)n1ccc2c(N3CCNCC3)nc3ccccc3c21`, the inhibition at 10 µM against CYP2D6 and on CYP2C9 was under 25% each time. Consider `Cc1nccn1CC1CCc2c(c3ccccc3n2C)C1=O` (stereo not drawn), for which, in data set [1], the pD2 amounted to 6.43.
